Data set [1] is described as follows: Cytotoxicity against human Jurkat T cells assessed as appearance of early apoptotic cells at 25 uM after 24 hrs by annexin V-FLUOS/propidium iodide staining-based flow cytometric analysis. Format: cell-based. Summed up:
(§1)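 Jurkat T lymphocytes kept at 37 °C, 5% CO2 in RPMI1640 with 10% FBS and 1% streptomycin/penicillin. Exposed to 25 μM compound for 24 h, then stained with annexin-V-FLUOS and propidium iodide and read by flow cytometry. Viable cells are negative for both stains.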
(In general: Flow cytometry measures light scatter and fluorescence of single cells or particles in a stream.)

The target of data set [2] is T1, Nuclear factor NF-kappa-B p105 subunit (Homo sapiens) (UniProt P19838).
T1 sequence (whole entry): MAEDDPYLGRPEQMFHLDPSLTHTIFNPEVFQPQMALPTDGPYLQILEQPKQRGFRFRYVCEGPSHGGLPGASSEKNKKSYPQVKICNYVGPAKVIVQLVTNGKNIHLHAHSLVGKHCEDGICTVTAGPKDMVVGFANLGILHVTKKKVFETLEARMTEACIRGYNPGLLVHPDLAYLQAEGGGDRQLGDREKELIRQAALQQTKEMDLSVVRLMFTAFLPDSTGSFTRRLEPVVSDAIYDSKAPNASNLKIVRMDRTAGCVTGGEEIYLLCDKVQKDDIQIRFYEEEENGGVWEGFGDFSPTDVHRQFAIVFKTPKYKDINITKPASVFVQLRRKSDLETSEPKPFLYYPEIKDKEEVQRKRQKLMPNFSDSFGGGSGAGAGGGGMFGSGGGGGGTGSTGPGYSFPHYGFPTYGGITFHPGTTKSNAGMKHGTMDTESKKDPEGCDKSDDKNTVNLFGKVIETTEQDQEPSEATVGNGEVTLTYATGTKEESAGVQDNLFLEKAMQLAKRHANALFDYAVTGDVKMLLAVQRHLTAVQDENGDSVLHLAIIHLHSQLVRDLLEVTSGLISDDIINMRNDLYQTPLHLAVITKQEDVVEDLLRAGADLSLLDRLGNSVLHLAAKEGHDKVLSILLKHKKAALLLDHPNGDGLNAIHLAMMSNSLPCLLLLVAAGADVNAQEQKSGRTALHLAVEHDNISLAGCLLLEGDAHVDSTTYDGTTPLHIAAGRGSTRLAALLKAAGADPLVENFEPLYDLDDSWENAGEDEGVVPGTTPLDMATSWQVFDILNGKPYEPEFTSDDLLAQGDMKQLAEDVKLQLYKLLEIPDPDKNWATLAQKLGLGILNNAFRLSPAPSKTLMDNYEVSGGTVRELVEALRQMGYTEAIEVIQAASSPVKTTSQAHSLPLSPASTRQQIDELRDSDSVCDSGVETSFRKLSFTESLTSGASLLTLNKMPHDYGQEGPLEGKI
The data set is described as follows: Inhibition of TNF-alpha-stimulated NF-kappaB p50 (unknown origin) expressed in HEK293 cells at 1 to 100 uM preincubated for 4 hrs followed by TNF-alpha challenge measured after 24 hrs by secreted alkaline phosphatase reporter assay. The format is cell-based. In short, it runs like this: (§2)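 HEK293 stably transfected with NF-κB/SEAP, grown in DMEM/10% FBS/500 μg/mL G418 and seeded at ~2 × 10^5 cells/well to ~70% confluence. Pretreated 4 h with rising compound concentrations or 0.05% DMSO, then TNF-α 10 ng/mL for 24 h. Secreted SEAP measured by kit, with TNF-α-induced untreated cells as 100%. Quadruplicates, mean; IC50 from the concentration curve.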
On the technique in general: Reporter assays use an easily measured gene product as a stand-in for the process of interest.

A short description of data set [3]: Cytotoxicity against human Jurkat T cells assessed as appearance of viable cells at 25 uM after 24 hrs by annexin V-FLUOS/propidium iodide staining-based flow cytometric analysis. Format: cell-based. The settings on record: read-out: Activity. Summed up: as §1
The nature of data set [4]: Cytotoxicity against human Jurkat T cells assessed as appearance of late apoptotic cells at 25 uM after 24 hrs by annexin V-FLUOS/propidium iodide staining-based flow cytometric analysis. Format: cell-based. In short, it runs like this: as §1
Data set [5] is described as follows: Cytotoxicity against human Jurkat T cells assessed as appearance of necrotic cells at 25 uM after 24 hrs by annexin V-FLUOS/propidium iodide staining-based flow cytometric analysis. Format: cell-based. In short, it runs like this:
as §1

Data set [6] addresses T1, Nuclear factor NF-kappa-B p105 subunit (Homo sapiens). The data set is described as follows: Binding affinity to 6His-tagged recombinant human NF-kappaB p50 N-terminal domain expressed in Escherichia coli BL21 (DE3) up to 50:1 compound to protein molar ratio after 2 hrs by mass spectrometric analysis. In short, it runs like this:
(§3)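 Recombinant 6His-tagged p50 NTD (E. coli BL21(DE3), Ni-NTA then Superdex 200 gel filtration, dialysed into PBS) at 20 μM, incubated with compound in PBS with 1 mM EDTA, 10 μM β-mercaptoethanol, 5% glycerol (v/v), 37 °C, 2 h. Acetic acid quench, reversed-phase column, ESI-MS at m/z 500–3000. Reaction extent scored from adduct versus unbound protein across rising molar ratios.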

Data set [7] shares this target. The experiment in a line: Binding affinity to 6His-tagged recombinant human NF-kappaB p50 N-terminal domain expressed in Escherichia coli BL21 (DE3) at 4:1 compound to protein molar ratio after 2 hrs by mass spectrometric analysis. In short, it runs like this:
as §3

In data set [8] the target is T2, Nuclear factor NF-kappa-B p105 subunit (Homo sapiens, UniProt P19838).
T2 sequence (P19838 whole entry): T1 sequence (whole entry)
The data set is described as follows: (§4) Inhibition of TNF-alpha-stimulated NF-kappaB p50 (unknown origin) expressed in HEK293 cells preincubated for 4 hrs followed by TNF-alpha challenge measured after 24 hrs by secreted alkaline phosphatase reporter assay. The format is cell-based. In short, it runs like this:
as §2

Data set [9] addresses T1, Nuclear factor NF-kappa-B p105 subunit (Homo sapiens). The experiment in a line: Binding affinity to 6His-tagged recombinant human NF-kappaB p50 N-terminal domain expressed in Escherichia coli BL21 (DE3) up to 10:1 compound to protein molar ratio after 2 hrs by mass spectrometric analysis. Summed up: as §3
A short description of data set [10]: Cytotoxicity against human Jurkat T cells assessed as apoptosis after 24 hrs by annexin V-FLUOS/propidium iodide staining-based flow cytometric analysis. The format is cell-based. In short, it runs like this: as §1
The target in data set [11] is T1, Nuclear factor NF-kappa-B p105 subunit (Homo sapiens). Described as §4. The format is cell-based. In short, it runs like this: as §2

The values below come from ChEMBL document CHEMBL3425410, “Specificity and inhibitory mechanism of andrographolide and its analogues as antiasthma agents on NF-κB p50” (J Nat Prod, 2015).

The source made the active and inactive calls. The rule behind the calls is not given here.

In the case of `C=C1CC[C@@H]2[C@](C)(CO)[C@H](O)CC[C@@]2(C)[C@@H]1/C=C/C1=CCOC1=O`, the values for the Activity in [1], in [4] and in data set [5] were 10.89%, 1.31% and 0.25%, respectively. Moreover, the inhibition entry in data set [2] was “inactive”. In addition, the viability at 24 h, 25 µM in [3] was found to be 87.5%. Moreover, in [6], the outcome was Active.
As for `C=C1CC[C@@H]2[C@](C)(COC(C)=O)[C@H](OC(C)=O)CC[C@@]2(C)[C@@H]1C/C=C1\C=COC1=O`, the result in data set [7] was Active. Also, the results for the Activity in data set [1], in [4] and in data set [5] were 38.24%, 47.95% and 0.24%, respectively. The viability at 24 h, 25 µM in [3] was found to be 13.6%. The compound also showed an IC50 in data set [8] of 11.1 µM.
As to `C[C@]1(CO)[C@H]2CCC(=O)[C@@H](C/C=C3/SC(=S)NC3=O)[C@]2(C)CC[C@H]1O`, the figures for the Activity in [1], in data set [4] and in data set [5] were 6.91%, 7.96% and 1.05%, respectively. Besides, in data set [2], the inhibition entry was “inactive”. Besides, in [3], the viability at 24 h, 25 µM was found to be 84.1%. Moreover, in [9], the result was inactive.
Regarding `C=C1CC[C@@H]2[C@](C)(CO)[C@H](O)CC[C@@]2(C)[C@@H]1CCC1=CCOC1=O` [DEOXYANDROGRAPHOLIDE], the Activity entry in data set [10] is on record as “Non-toxic”. The inhibition result in data set [11] is “inactive”. Besides, the outcome in [9] was inactive.
Take `C=C1CC[C@@H]2[C@](C)(CO)[C@H](O)CC[C@@]2(C)[C@@H]1C/C=C1\C=COC1=O`: the values for the Activity in data set [1], in data set [4] and in [5] were 15.55%, 1.57% and 0.3%, respectively. In addition, in data set [2], the inhibition entry is “inactive”. In addition, the viability at 24 h, 25 µM in data set [3] was 82.6%. Further, the result in [9] was inactive.
Turning to `C=C1CC[C@@H]2[C@](C)(CO)[C@H](O)CC[C@@]2(C)[C@@H]1C/C=C1/C(=O)OC[C@H]1O` [ANDROGRAPHOLIDE], the Activity is given as 35.3% in [1], 9.1% in data set [4] and 1.39% in data set [5]. Also, the viability at 24 h, 25 µM in data set [3] amounted to 54.2%. The compound also displayed an IC50 in data set [8] of 49.6 µM.
In the case of `C[C@]1(CO)[C@H]2CCC(=O)[C@@H](C/C=C3\CCOC3=O)[C@]2(C)CC[C@H]1O`, the Activity in data set [1] stood at 6.29%; in data set [4], 5.52%; in data set [5] it was 0.33%. Further, the inhibition result in data set [2] was “inactive”. The viability at 24 h, 25 µM in data set [3] was determined as 87.9%. In addition, the result in data set [9] was inactive.
As to `C=C1CC[C@@H]2[C@](C)(CO[C@@H]3O[C@H](CO)[C@@H](O)[C@H](O)[C@H]3O)CCC[C@@]2(C)[C@@H]1CCC1=CCOC1=O` [NEOANDROGRAPHOLIDE], the Activity result in data set [10] is reported as “Non-toxic”. Moreover, the inhibition result in [11] was “inactive”. In addition, the result in [9] was inactive.

As usually defined, the IC50 is the midpoint of a concentration-inhibition curve. A higher IC50 goes with weaker potency.
